Assay outcomes as filed in PubChem BioAssay.
KCNQ1 block – inhibitors of human KCNQ1 potassium channel | 310,000 tested, 1.3% active | CHO-K1 KCNQ1, FluxOR thallium flux fluorescence; active compounds read high | AID 2642 | B-score at 10 µM;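 active = compounds whose thallium flux B-score, printed positive for inhibition, exceeds three library SD while starting fluorescence stays within three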;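 note: channel opened by potassium depolarization with thallium stimulus after 20 min compound exposure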
Target sequence (P51787 whole entry, looked up): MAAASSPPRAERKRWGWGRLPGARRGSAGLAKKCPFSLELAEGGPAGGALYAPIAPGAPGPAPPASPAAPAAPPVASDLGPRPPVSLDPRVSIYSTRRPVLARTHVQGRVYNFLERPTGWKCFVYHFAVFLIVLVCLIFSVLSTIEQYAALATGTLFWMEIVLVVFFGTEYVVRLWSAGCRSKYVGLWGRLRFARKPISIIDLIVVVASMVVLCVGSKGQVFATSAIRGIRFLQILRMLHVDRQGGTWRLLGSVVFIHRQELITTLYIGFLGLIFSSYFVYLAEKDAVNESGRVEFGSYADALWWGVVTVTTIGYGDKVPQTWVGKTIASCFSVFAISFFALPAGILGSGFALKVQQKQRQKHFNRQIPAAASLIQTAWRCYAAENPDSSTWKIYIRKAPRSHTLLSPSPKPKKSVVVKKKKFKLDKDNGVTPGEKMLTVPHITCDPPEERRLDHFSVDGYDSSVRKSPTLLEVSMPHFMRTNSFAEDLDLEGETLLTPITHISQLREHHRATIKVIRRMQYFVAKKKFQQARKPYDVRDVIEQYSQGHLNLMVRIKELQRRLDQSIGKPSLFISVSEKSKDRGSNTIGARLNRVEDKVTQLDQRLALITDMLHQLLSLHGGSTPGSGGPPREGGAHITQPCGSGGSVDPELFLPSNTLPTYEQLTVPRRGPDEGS
KCNK3 block – human KCNK3 channel inhibition, primary screen | O14649 | CHO-KCNK3 thallium flux, FluxOR fluorescence; active compounds read low | B-score at 10 µM | 340,000 tested, 0.84% active;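 active = B-score under library mean minus 4 SD, starting fluorescence ratio at most library mean plus 5 SD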;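 note: more negative B-score means stronger inhibition of thallium flux through KCNK3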
Kir21 inh – Kir2.1 (mouse) channel inhibition | P35561 | B-score at 10 µM | HEK293-Kir2.1, FluxOR thallium flux fluorescence; active compounds read low | 310,000 tested, 0.85% active;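 active = fluorescence ratio B-score at or below minus 3 SD of library scores, with starting-brightness B-score within 2 SD, cut at about -4.2 in these data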;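 note: channel flux triggered by added potassium and thallium sulfate stimulus; B-score of peak minus minimum fluorescence over baseline after thallium stimulus; more negative B-score means stronger Kir2.1 block with less thallium influx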
hERG protect – hERG (human) protection from proarrhythmic block; Q12809; CHO-hERG, FluxOR thallium flux, dofetilide IC70 present; activation (rescue from dofetilide block), less the hit threshold, % at 10 µM; 310,000 tested, 0.51% active; AID 1511;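 active = activation above the mean of controls blocked by dofetilide plus 5 SD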;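 note: thallium influx through hERG after potassium depolarization seen as dye fluorescence rise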
KCNK9 inh – inhibitors of human KCNK9 two-pore domain potassium channel; Q9NPC2; HEK293 KCNK9, FluxOR thallium flux fluorescence; active compounds read low; B-score at 10 µM; 310,000 tested, 1.2% active;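 active = ratio B-score over 3 SD below the library mean, with starting fluorescence within 5 SD of its mean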;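 note: negative B-score means less thallium flux so channel inhibition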
KCNQ1 pot – potentiates or activates the human KCNQ1 potassium channel | 310,000 tested, 0.35% active | P51787 | AID 2648 | B-score at 10 µM | CHO-K1 KCNQ1, thallium flux FluxOR fluorescence; active compounds read high;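 active = fluorescence ratio B-score, a plate-corrected score, at least three library SD, with initial intensity B-score within 5 SD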
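Medium – assay buffer, equal DMSO in all wells · Material – CHO-K1 cell line with stable KCNQ1 potassium channel expression · Signal – kinetic FluxOR thallium fluorescence, 10-s 1-Hz baseline, 110-s post-stimulus read · Compound – single concentration per compound, DMSO matched to controls · Schedule – 37 °C overnight plating, 90-min dark dye load, 20-min compound pretreatment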
KCNK9 inh conf – human KCNK9 inhibitor confirmation; shares compounds with KCNK9 inh; HEK293 KCNK9 cells, FluxOR thallium flux fluorescence; inhibition, % at 10 µM; 4,900 tested, 43% active; AID 492992;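 active = thallium signal inhibited by more than 5 SD of the compound-free buffer control wells, on both duplicate plates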;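 note: 0% = assay buffer control wells without compound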
Kir2-1 spec – tests whether KCNK9 modulators also affect mouse Kir2.1; shares compounds with KCNK9 inh; Kir2.1 cells, FluxOR thallium flux fluorescence; inhibition, % at 10 µM; 4,900 tested, 4% active;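 active = thallium signal drop more than 5 SD beyond the mean of the no-compound control wells, seen in both duplicate plates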;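 note: signal is fluorescence rise after thallium addition divided by baseline fluorescence; plate controls were assay buffer only for no effect and full block by chlorpromazine control for full effect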
KCNK9 uninduced – non-induced cell nonspecific activity of KCNK9 modulators. shares compounds with KCNK9 inh. non-induced KCNK9-HEK293, FluxOR thallium flux. inhibition, % at 10 µM. 4,900 tested, 40% active;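 active = thallium signal drop beyond 5 SD of the untreated control mean, on both duplicate plates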;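 note: plate controls were buffer only IC0 wells for no effect and SID17386958 at its maximal inhibitory level for full effect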
The depositor's hits bear a star; i = inactive; / = no result given. Hits are enriched below; roughly 3.8% of the tested compounds scored in any of these assays.

SMILES	KCNQ1 block	KCNK3 block	Kir21 inh	hERG protect	KCNK9 inh	KCNQ1 pot	KCNK9 inh conf	Kir2-1 spec	KCNK9 uninduced
CN(C)S(=O)(=O)c1cc(NC(=O)COC(=O)CC2Sc3ccccc3NC2=O)ccc1Cl (stereo not drawn)	/	i	/	/	/	/	/	/	/
CSc1ccc(C(=O)C2CCCN(C(=O)c3ccc4c(c3)OCO4)C2)cc1 (stereo not drawn)	i	i	0.11	-5	i	i	i	i	i
CCOc1ccccc1C(=O)NC(C(=O)N(C)c1c(N)n(Cc2ccccc2)c(=O)[nH]c1=O)C(C)C (stereo not drawn)	/	i	/	/	/	/	/	/	/
C=Cc1ccc(Cn2nc(-c3ccc(C)cc3)ccc2=O)cc1	i	i	2.6	-5	i	i	i	i	i
N#Cc1cc(-c2ccc(Cl)cc2)cnc1Sc1ccccc1	i	i	0.98	-11	i	i	/	/	/
Nc1ccc(C#Cc2ccc3oc4ccccc4c(=O)c3c2)cc1	i	i	-1.2	-9	i	i	/	/	/
N#Cc1c(C(F)(F)F)cc(-c2ccc(Cl)cc2)[nH]c1=O	i	i	0.63	-3	i	i	/	/	/
COc1ccccc1/C=C/C(=O)OCC(=O)NC(=O)NC1CCCC1	/	i	/	/	/	/	/	/	/
C/C(=N\NC(=O)CSc1nc(C)cc(C)n1)c1cccc([N+](=O)[O-])c1	i	i	0.65	-6	i	i	/	/	/
CCOc1ccccc1C(=O)Nc1cc(Cl)ccc1O	i	i	2	-12	-12*	i	52%*	i	36%*
Cc1cc(-c2ccccc2)nc(N/N=C/c2ccc(O)cc2O)n1	i	i	2.3	-17	-15*	i	75%*	i	33%*
Cc1ccc(CNC(=O)CCC(=O)N2CC(C)Oc3ccc(Cl)cc32)cc1 (stereo not drawn)	i	i	0.59	-10	i	i	/	/	/
Cc1nc(SCc2ccccc2C#N)n[nH]1	i	i	0.41	-6	i	i	/	/	/
CN(C)S(=O)(=O)n1cc(/C=C(\NC(=O)c2ccccc2)C(=O)N2CCCC2)c2ccccc21	i	i	-0.17	-7	i	i	/	/	/
COc1cc(S(=O)(=O)n2c(C)nc3ccccc32)ccc1F	i	i	0.73	-3	i	i	/	/	/
O=C(CSCc1ccc(Br)cc1)Nc1ccc(S(=O)(=O)N2CCOCC2)cc1	i	i	-0.06	-8	i	i	/	/	/
Cc1cccc(NS(=O)(=O)c2c(C)nc3scc(C)n3c2=O)c1	i	i	1.1	-10	i	i	/	/	/
N#C/C(=C\c1cc(Cl)ccc1O)C(=O)NC1CCCCC1	i	i	-0.73	-8	i	i	/	/	/
CC(C)OC(=O)c1cn(-c2ccccc2)nc1-c1ccc2c(c1)OCCO2	i	i	0.01	-14	i	i	i	i	i
Cc1ccccc1CN1CCN(Cc2ccccc2C(F)(F)F)CC1	i	i	-0.23	-14	i	i	i	i	i
CCc1cccc2c(C(=S)N3CCOCC3)c[nH]c12	i	i	-0.61	-11	i	i	/	/	/
CCc1nc(N2CCN(C(=O)c3ccco3)CC2)c2c3c(sc2n1)CCCC3	i	i	0.25	-15	-10*	i	50%*	i	i
O=c1c2ccccc2nc(N2CCN(c3ccccc3)CC2)n1Cc1ccccc1	i	i	-1.2	-9	-13*	i	62%*	i	40%*
